The source made the active and inactive calls. The calls are words filed in the database; no cut-off is given here.
Experiments:
[1] = Cytotoxicity against human MT4 cells; type: cell-based
[2] = test system: Vesicular stomatitis virus; assay: Antiviral activity against Vesicular stomatitis virus ATCC VR 1540 infected in African green monkey Vero 76 cells assessed as reduction of virus-plaque formation after 2 days by crystal violet staining; type: functional, organism-based; settings: ATCC VR 1540, Vero, 48 h
[3] = test system: Human immunodeficiency virus 1; assay: Antiviral activity against HIV1 3B infected in human MT4 cells assessed as protection against virus-induced cytopathogenicity by MTT assay; type: functional, organism-based; settings: Human immunodeficiency virus 1, 3B
[4] = Cytotoxicity against bovine MDBK cells assessed as cell viability after 48 to 96 hrs by MTT assay; type: cell-based, Bos taurus; settings: cattle
[5] = Antiviral activity against Bovine viral diarrhea virus 1-NADL ATCC VR-534 infected in MDBK cells assessed as protection against virus-induced cytopathogenicity after 3 to 4 days by MTT assay; type: functional, cell-based; settings: Bovine viral diarrhea virus isolates and strains, ATCC VR-534, MDBK
Outline: (§1)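 Cells seeded in 96-well plates (BHK 5x10^4, MDBK 3x10^4 cells/well), grown overnight to confluence, infected at m.o.i. 0.01 (BHK for Reo-1, MDBK for BVDV); serial compound dilutions in maintenance medium with 0.5% inactivated FBS added after 1 h; viability by MTT after 3–4 days at 37°C; EC50 for 50% protection by linear regression.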

[6] = Cytotoxicity against BHK cells assessed as cell viability after 48 to 96 hrs by MTT assay; type: cell-based, Mesocricetus auratus; settings: hamster
[7] = test system: Yellow fever virus; assay: Antiviral activity against Yellow fever virus 17D infected in BHK cells assessed as protection against virus-induced cytopathogenicity after 3 to 4 days by MTT assay; type: functional, cell-based
[8] = test system: Mammalian orthoreovirus 1; assay: Antiviral activity against Reovirus type-1 ATCC VR-214 infected in BHK cells assessed as protection against virus-induced cytopathogenicity after 3 to 4 days by MTT assay; type: functional, cell-based; settings: Mammalian orthoreovirus 1, ATCC VR-214, BHK; outline: as §1
[9] = Cytotoxicity against African green monkey Vero 76 cells assessed as cell viability after 48 to 96 hrs by crystal violet staining; type: cell-based; settings: chlorocebus sabaeus
[10] = test system: Coxsackievirus B5; assay: Antiviral activity against Human coxsackievirus B5 ATCC VR-29 infected in African green monkey Vero 76 cells assessed as reduction of virus-plaque formation after 3 days by crystal violet staining; type: functional, organism-based; settings: Enterovirus B, ATCC VR-29, Vero, 72 h
Outline: (§2)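 Plaque reduction: Vero-76 at 2x10^5 cells/well grown to confluent monolayers, infected 2 h at 50–100 PFU/well; after removing unadsorbed virus, overlay of D-MEM, 1% inactivated FBS, 0.75% methylcellulose with or without serial compound dilutions; 3 days at 37°C, fixed and stained with crystal violet in 50% ethanol, plaques counted; EC50 by linear regression.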

[11] = test system: Poliovirus 1; assay: Antiviral activity against Poliovirus type 1 ATCC VR-1562 infected in African green monkey Vero 76 cells assessed as reduction of virus-plaque formation after 2 days by crystal violet staining; type: functional, organism-based; settings: Enterovirus C, ATCC VR-1562, Vero, 48 h
[12] = test system: Vaccinia virus; assay: Antiviral activity against Human Vaccinia virus ATCC VR-1549 infected in African green monkey Vero 76 cells assessed as reduction of virus-plaque formation after 3 days by crystal violet staining; type: functional, organism-based; settings: Orthopoxvirus vaccinia, ATCC VR-1549, Vero, 72 h
[13] = test system: Human alphaherpesvirus 1; assay: Antiviral activity against Human herpesvirus 1 KOS ATCC VR-1493 infected in African green monkey Vero 76 cells assessed as reduction of virus-plaque formation after 3 days by crystal violet staining; type: functional, organism-based; settings: Human alphaherpesvirus 1, KOS ATCC VR1493, Vero, 72 h; outline: as §2
[14] = test system: Escherichia coli; assay: Antimicrobial activity against Escherichia coli ATCC 10538 after 18 hrs by twofold serial microdilution method; type: functional, organism-based
[15] = test system: Escherichia coli; assay: Antimicrobial activity against Escherichia coli ATCC 25922 after 18 hrs by twofold serial microdilution method; type: functional, organism-based
[16] = test system: Escherichia coli; assay: Antimicrobial activity against Escherichia coli NCTC 8196 after 18 hrs by twofold serial microdilution method; type: functional, organism-based
[17] = test system: Pseudomonas aeruginosa; assay: Antimicrobial activity against Pseudomonas aeruginosa ATCC 15442 after 18 hrs by twofold serial microdilution method; type: functional, organism-based
[18] = test system: Pseudomonas aeruginosa; assay: Antimicrobial activity against Pseudomonas aeruginosa NCTC 6749 after 18 hrs by twofold serial microdilution method; type: functional, organism-based
[19] = test system: Pseudomonas aeruginosa; assay: Antimicrobial activity against Pseudomonas aeruginosa ATCC 27863 after 18 hrs by twofold serial microdilution method; type: functional, organism-based
[20] = test system: Bordetella bronchiseptica; assay: Antimicrobial activity against Bordetella bronchiseptica ATCC 4617 after 18 hrs by twofold serial microdilution method; type: functional, organism-based
[21] = test system: Candida albicans; assay: Antimicrobial activity against Candida albicans ATCC 10231 after 24 hrs by twofold serial microdilution method; type: functional, organism-based
[22] = test system: Candida albicans; assay: Antimicrobial activity against Candida albicans ATCC 90028 after 24 hrs by twofold serial microdilution method; type: functional, organism-based
[23] = test system: Candida parapsilosis; assay: Antimicrobial activity against Candida parapsilosis ATCC 22019 after 24 hrs by twofold serial microdilution method; type: functional, organism-based
[24] = test system: Mycobacterium tuberculosis; assay: Antimycobacterial activity against Mycobacterium tuberculosis H37Rv ATCC 25618; type: functional
Outline: (§3)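 Classical test-tube successive-dilution method in Youmans' modification of Proskauer and Beck liquid medium with 10% bovine serum. Inoculum came from 14-day cultures. DMSO stock was 10 mg/mL, diluted geometrically in medium. Tubes were incubated at 37 °C. Concentrations tested were 3.1, 6.2, 12.5, 25, 50 and 100 µg/ml. MIC is the minimum concentration inhibiting growth relative to compound-free tubes.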

[25] = test system: Mycobacterium tuberculosis; assay: Antimycobacterial activity against drug-sensitive Mycobacterium tuberculosis Spec. 192; type: functional; outline: as §3

CCOC(=O)c1ccc(NC(=S)Nc2cccc(C(F)(F)F)c2)cc1
CC50 [1]: 23 µM
EC50 [2]: > 71 µM
EC50 [3]: > 23 µM
CC50 [4]: 64 µM
EC50 [5]: > 64 µM
CC50 [6]: 50 µM
EC50 [7]: > 50 µM
EC50 [8]: > 50 µM
CC50 [9]: 71 µM
EC50 [10]: > 71 µM
EC50 [11]: > 71 µM
EC50 [12]: > 71 µM
EC50 [13]: > 71 µM
Activity [14]: inactive
Activity [15]: inactive
Activity [16]: inactive
Activity [17]: inactive
Activity [18]: inactive
Activity [19]: inactive
Activity [20]: inactive
Activity [21]: inactive
Activity [22]: inactive
Activity [23]: inactive
MIC [24]: > 100 mg/L
MIC [25]: > 100 mg/L

From ChEMBL document CHEMBL3616436, “Synthesis, cytotoxicity and antimicrobial activity of thiourea derivatives incorporating 3-(trifluoromethyl)phenyl moiety” (Eur J Med Chem, 2015)
